# Test results: paper PMC3149845 (The Journal of neuroscience : the official journal of the …, 2011)
# Tests used:
# [1] = target: T1, hTas1R2/smTas1R3 (Homo sapiens, UniProt Q8TE23); assay: Ca2+ mobilization, mismatched receptor; assay type: cell-based, human/squirrel monkey; conditions: aspartame 10mM, neotame 1mM, sucralose 2 mM, D-tryptophan 5mM, sucrose 150mM; vs control / wild type human receptor
# T1 sequence (Q8TE23 20-839): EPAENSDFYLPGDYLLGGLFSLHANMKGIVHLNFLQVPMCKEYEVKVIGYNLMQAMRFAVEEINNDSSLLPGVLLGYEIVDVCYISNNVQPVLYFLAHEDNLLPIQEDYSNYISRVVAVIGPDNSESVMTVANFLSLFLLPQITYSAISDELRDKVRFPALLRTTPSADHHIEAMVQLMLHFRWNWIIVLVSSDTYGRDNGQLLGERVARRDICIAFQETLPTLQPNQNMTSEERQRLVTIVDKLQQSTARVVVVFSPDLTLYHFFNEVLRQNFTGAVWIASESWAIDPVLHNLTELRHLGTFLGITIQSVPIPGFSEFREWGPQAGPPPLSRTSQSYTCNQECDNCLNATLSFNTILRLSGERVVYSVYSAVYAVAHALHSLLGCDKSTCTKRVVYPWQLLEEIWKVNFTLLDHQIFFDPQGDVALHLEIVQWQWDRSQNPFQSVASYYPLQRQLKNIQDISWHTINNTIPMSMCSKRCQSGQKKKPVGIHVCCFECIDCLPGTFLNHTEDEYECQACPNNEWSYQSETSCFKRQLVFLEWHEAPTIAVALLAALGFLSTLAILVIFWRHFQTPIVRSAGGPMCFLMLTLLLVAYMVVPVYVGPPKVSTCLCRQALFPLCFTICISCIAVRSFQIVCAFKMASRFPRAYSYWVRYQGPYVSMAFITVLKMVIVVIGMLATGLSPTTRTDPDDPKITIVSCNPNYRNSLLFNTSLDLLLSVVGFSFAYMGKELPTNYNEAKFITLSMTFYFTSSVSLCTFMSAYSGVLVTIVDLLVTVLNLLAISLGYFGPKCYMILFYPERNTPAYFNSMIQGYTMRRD
# Method in brief: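 Transfected HEK293E cells (50,000/well; 0.06 μg Tas1R plasmid and 0.06 μg Gα16-gust44 per well) were medium-changed at 20 h, then loaded after 24 h with 3 μM Fluo-4 AM in HBSS/20 mM HEPES for 1 h. Tastant added 30 s into scan; fluorescence (ex 488/em 525 nm) read every 2 s for 150 s. ΔF/F normalized to the hTas1R2/hTas1R3 sucralose response; three independent experiments; unpaired t test.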
# [2] = target: T2, smTas1R2/hTas1R3 (Saimiri sciureus, UniProt A3QP08); assay: Ca2+ mobilization, mismatched receptor; assay type: cell-based, human/squirrel monkey; conditions: aspartame 10mM, neotame 1mM, sucralose 2 mM, D-tryptophan 5mM, sucrose 150mM
# T2 sequence (A3QP08 20-834): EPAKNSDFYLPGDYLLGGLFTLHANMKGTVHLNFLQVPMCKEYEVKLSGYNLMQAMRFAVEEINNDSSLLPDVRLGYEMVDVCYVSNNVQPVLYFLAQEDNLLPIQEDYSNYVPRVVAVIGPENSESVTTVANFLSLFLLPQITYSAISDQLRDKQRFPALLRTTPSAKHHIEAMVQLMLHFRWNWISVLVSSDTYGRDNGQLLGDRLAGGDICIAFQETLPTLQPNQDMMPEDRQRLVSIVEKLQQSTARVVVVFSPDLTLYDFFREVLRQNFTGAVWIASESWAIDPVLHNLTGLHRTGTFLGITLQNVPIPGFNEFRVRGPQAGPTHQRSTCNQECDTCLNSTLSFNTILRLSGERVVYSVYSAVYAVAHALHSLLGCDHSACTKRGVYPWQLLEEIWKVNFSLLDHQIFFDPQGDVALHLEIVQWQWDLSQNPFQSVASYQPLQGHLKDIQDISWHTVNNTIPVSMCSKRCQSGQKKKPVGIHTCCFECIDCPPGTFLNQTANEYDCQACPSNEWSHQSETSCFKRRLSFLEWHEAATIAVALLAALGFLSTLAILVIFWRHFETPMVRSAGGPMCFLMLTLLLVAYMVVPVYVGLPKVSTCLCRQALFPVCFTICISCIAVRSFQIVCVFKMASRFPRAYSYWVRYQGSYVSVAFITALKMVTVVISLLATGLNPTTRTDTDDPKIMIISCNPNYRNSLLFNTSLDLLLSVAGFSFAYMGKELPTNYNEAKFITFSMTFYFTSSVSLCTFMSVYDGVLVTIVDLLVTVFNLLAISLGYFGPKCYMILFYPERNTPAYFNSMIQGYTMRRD
# T2 sequence (Q7RTX0 21-852 partner): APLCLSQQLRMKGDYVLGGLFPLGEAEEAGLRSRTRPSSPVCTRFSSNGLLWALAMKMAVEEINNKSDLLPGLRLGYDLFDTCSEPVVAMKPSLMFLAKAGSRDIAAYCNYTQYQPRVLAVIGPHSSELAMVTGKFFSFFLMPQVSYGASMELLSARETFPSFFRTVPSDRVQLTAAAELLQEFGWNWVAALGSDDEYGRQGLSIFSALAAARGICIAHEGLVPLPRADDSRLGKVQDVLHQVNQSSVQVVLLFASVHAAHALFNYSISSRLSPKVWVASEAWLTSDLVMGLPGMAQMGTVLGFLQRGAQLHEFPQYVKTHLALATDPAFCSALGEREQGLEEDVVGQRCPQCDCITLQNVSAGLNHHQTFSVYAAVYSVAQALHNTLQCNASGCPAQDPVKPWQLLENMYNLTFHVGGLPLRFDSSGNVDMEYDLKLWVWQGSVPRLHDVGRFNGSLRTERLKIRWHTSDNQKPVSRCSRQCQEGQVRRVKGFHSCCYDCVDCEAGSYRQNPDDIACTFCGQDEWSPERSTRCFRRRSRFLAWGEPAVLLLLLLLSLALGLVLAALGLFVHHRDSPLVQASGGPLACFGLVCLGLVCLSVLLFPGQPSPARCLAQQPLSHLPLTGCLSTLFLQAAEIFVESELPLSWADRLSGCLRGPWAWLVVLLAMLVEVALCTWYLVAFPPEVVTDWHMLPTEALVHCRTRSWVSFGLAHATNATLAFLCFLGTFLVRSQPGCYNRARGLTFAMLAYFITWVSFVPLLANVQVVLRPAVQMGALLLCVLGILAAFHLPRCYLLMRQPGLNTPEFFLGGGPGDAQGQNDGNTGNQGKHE
# Method in brief: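 HEK293E cells grown at 37°C in Opti-MEM with 5% FBS and seeded at 50,000/well. Cells co-lipofected with Tas1R plasmids and Gα16-gust44 (0.06 μg each per well); medium changed at 20 h, assayed 24 h later. Cells loaded 1 h with Fluo-4 AM in HEPES-buffered HBSS. Tastant added at 30 s; fluorescence (ex 488/em 525 nm) read every 2 s for 150 s more. ΔF/F normalised to human receptor maximal sucralose response; mean ± SEM, three independent experiments.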
SMILES,calcium response to sweetener [1],calcium response to sweetener [2]
OC[C@H]1O[C@@](CO)(O[C@H]2O[C@H](CO)[C@@H](O)[C@H](O)[C@H]2O)[C@@H](O)[C@@H]1O [sucrose],reduced responses,remained intact or reduced
N[C@H](Cc1c[nH]c2ccccc12)C(=O)O [D-tryptophan],reduced responses,remained intact or reduced
